Source: ChEMBL document CHEMBL2163250, “Carbonylhydrazide-based molecular tongs inhibit wild-type and mutated HIV-1 protease dimerization” (J Med Chem, 2012)
pKi: −log10 of the molar value. ≈ marks a conversion by molar mass, not a printed value. Blank lines part the entries; values can stand above or below the compound they belong to. Calls of active or inactive are those of the source. The rule behind the calls is not given here.

Key:
[1] = target: Protease (Human immunodeficiency virus 1) (UniProt Q9YQ12); test: Inhibition of HIV1 protease dimerization expressed in Escherichia coli Rosetta(DE3) using DABCYL-gamma-abu-Ser-Gln-Asn-Tyr-Pro-Ile-Val-Gln-EDANS as substrate at 28 uM by fluorimetric assay
Sequence of Protease (Human immunodeficiency virus 1) (Q9YQ12 as listed by the source): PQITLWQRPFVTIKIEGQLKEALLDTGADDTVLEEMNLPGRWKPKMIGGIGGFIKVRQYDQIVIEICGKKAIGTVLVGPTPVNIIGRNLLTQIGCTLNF

[2] = target: Protease (Human immunodeficiency virus 1, UniProt Q9YQ12); test: Inhibition of HIV1 protease dimerization expressed in Escherichia coli Rosetta(DE3) using DABCYL-gamma-abu-Ser-Gln-Asn-Tyr-Pro-Ile-Val-Gln-EDANS as substrate by Zhang-Poorman kinetic analysis
Sequence of Protease (Q9YQ12 whole entry): as the sequence (Q9YQ12 as listed by the source) above
How it was run: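 Recombinant PR expressed in E. coli Rosetta (DE3)pLysS from a pET-9 vector. Fluorogenic substrate at 5.2 μM (ex 340, em 490 nm) in 100 mM sodium acetate, 1 mM EDTA, 1 M NaCl, pH 4.7, 30 °C, final DMSO 3% (v/v). At least six enzyme concentrations (5.33–18.6 nM) and inhibitor 0.5–28 μM. Kid from Zhang–Poorman analysis, at least triplicate.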

[3] = Inhibition of HIV1 protease ANAM-11 mutant dimerization expressed in Escherichia coli Rosetta(DE3) using DABCYL-gamma-abu-Ser-Gln-Asn-Tyr-Pro-Ile-Val-Gln-EDANS as substrate by Zhang-Poorman kinetic analysis; design: species or system Human immunodeficiency virus 1
How it was run: (§1)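 Recombinant protease produced in E. coli Rosetta (DE3)pLysS from a pET-9 vector. Fluorimetric assay (ex 340, em 490 nm) run in 100 mM sodium acetate, 1 mM EDTA, 1 M NaCl, pH 4.7, at 30 °C with 3% (v/v) final DMSO. Substrate held at 5.2 μM, at least six enzyme concentrations (5.33−18.6 nM), inhibitor 0.5−28 μM. Kid derived from Zhang−Poorman analysis. At least triplicate.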

[4] = target: T1, Renin (Homo sapiens) (UniProt P00797); test: Inhibition of recombinant renin using Arg-Glu(EDANS)-Ile-His-Pro-Phe-His-Leu-Val-Ile-His-Thr-Lys-(DABCYL)-Arg as substrate at 10 uM by fluorimetric analysis
T1 sequence (whole entry): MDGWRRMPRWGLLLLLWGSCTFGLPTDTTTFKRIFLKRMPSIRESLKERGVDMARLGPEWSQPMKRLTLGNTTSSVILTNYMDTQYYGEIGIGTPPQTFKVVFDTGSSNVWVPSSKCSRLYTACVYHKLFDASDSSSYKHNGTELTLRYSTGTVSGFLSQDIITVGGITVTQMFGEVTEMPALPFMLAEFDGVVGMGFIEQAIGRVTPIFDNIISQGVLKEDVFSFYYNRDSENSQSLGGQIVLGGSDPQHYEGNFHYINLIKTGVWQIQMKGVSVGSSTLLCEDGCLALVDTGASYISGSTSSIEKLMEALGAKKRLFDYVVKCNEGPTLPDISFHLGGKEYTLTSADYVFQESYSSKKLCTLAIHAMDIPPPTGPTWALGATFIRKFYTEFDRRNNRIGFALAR
How it was run: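 Renin activity read fluorometrically with the EDANS/DABCYL substrate (Km 3.3 μM) at 5 μM in 50 mM Tris–HCl, 100 mM NaCl, 1 mM EDTA, pH 8.0. Excitation 340 nm, emission 500 nm. Compounds were tested at 10 μM.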

[5] = species: Sus scrofa; test: Inhibition of […] using Abz-Thr-Ile-Nle-(p-NO2-Phe)-Gln-Arg-NH2 as substrate at 10 uM by fluorimetric analysis
How it was run: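 Pepsin from porcine gastric mucosa assayed fluorometrically in 10 mM NaHCOO, pH 3.5, with 20 μM Abz-Thr-Ile-Nle-(p-NO₂-Phe)-Gln-Arg-NH₂ substrate (Km 13.3 μM). Excitation 337 nm, emission 410 nm. Compounds were tested at 10 μM.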

[6] = Chemical stability in RPMI medium up to 48 hrs in presence of 20% fetal calf serum; assay type: physicochemical; conditions: cattle
How it was run: (§2)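 Inhibitor incubated at 37 °C in RPMI culture medium with 20% fetal calf serum for up to 2 days. Incubations stopped with ethanol, cooled to 4 °C and centrifuged, and the supernatant analysed by HPLC. Half-life came from least-squares linear regression of a semilog plot of remaining inhibitor versus incubation time.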

[7] = target: Protease (Human immunodeficiency virus 1) (UniProt Q9YQ12); test: Inhibition of HIV1 protease dimerization expressed in Escherichia coli Rosetta(DE3) at 5 uM by 1-Anilino-8-naphthalene sulfonate-based fluorescent probe binding assay
How it was run: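 Recombinant PR (350 nM) in 100 mM sodium acetate, 1 M NaCl, 1 mM EDTA, pH 4.7, incubated at 25 °C with or without 5 μM inhibitor. ANS was then added at final 10–60 μM, with final DMSO 0.2% (v/v). Excitation 370 nm, emission 470 nm. Fluorescence was corrected for ANS plus inhibitor without enzyme, and each measurement was averaged over five reads.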

[8] = Inhibition of HIV1 protease MDR-HM mutant dimerization expressed in Escherichia coli Rosetta(DE3) using DABCYL-gamma-abu-Ser-Gln-Asn-Tyr-Pro-Ile-Val-Gln-EDANS as substrate by Zhang-Poorman kinetic analysis; design: species or system Human immunodeficiency virus 1; how it was run: as §1
[9] = Half life of the compound in RPMI medium in presence of 20% fetal calf serum; assay type: physicochemical; conditions: cattle, RPMI medium with 20% fetal calf serum; how it was run: as §2
[10] = Solubility of the compound; assay type: physicochemical

SMILES: CC(C)[C@H](NC(=O)CCCOc1ccc2ccc(OCCCC(=O)N[C@H](C(=O)NNC(=O)[C@@H](NC(=O)OC(C)(C)C)C(C)C)C(C)C)cc2c1)C(=O)NNC(=O)[C@@H](NC(=O)OC(C)(C)C)C(C)C
- pKi [2]: 7.30
- pKi [3]: 7.10
- inhibition [4]: inactive
- inhibition [5]: inactive
- Stability [6]: Stable
- inhibition [7]: Active
- pKi [8]: 6.80

SMILES: CC(=O)NNC(=O)NNC(=O)[C@H](CCCCNC(=O)CCCOc1ccc2ccc(OCCCC(=O)NCCCC[C@H](NC(=O)OC(C)(C)C)C(=O)NNC(=O)NNC(C)=O)cc2c1)NC(=O)OC(C)(C)C
- inhibition [1]: 0%

SMILES: COC(=O)[C@@H](NC(=O)[C@H](CC(C)C)NC(=O)[C@@H](NC(=O)CCCOc1ccc2ccc(OCCCC(=O)N[C@H](C(=O)N[C@@H](CC(C)C)C(=O)N[C@H](C(=O)OC)C(C)C)C(C)C)cc2c1)C(C)C)C(C)C
- pKi [2]: 6.25
- inhibition [7]: Active

SMILES: COC(=O)CCNC(=O)NNC(=O)NNC(=O)CCCOc1ccc2ccc(OCCCC(=O)NNC(=O)NNC(=O)NCCC(=O)OC)cc2c1
- inhibition [1]: 0%

SMILES: CC(=O)NNC(=O)NNC(=O)CCNC(=O)CCCOc1ccc2ccc(OCCCC(=O)NCCC(=O)NNC(=O)NNC(C)=O)cc2c1
- inhibition [1]: 0%

SMILES: COC(=O)[C@@H](NC(=O)[C@H](CC(C)C)NC(=O)[C@@H](NC(=O)CCCOc1ccc2ccc(OCCCC(=O)N[C@H](C(=O)NNC(=O)[C@@H](NC(=O)OC(C)(C)C)C(C)C)C(C)C)cc2c1)C(C)C)C(C)C
- pKi [2]: 7.05
- pKi [3]: 7.00
- inhibition [4]: inactive
- inhibition [5]: inactive
- half-life [9]: 24 h
- inhibition [7]: Active
- pKi [8]: 6.80

SMILES: CC(C)[C@H](NC(=O)NNC(=O)NNC(=O)CCCOc1ccc2ccc(OCCCC(=O)NNC(=O)NNC(=O)N[C@H](C(N)=O)C(C)C)cc2c1)C(N)=O
- pKi [2]: 6.15
- pKi [3]: 6.10
- inhibition [4]: inactive
- inhibition [5]: inactive
- solubility [10]: 300 µg/mL (≈ 394 µM)
- Stability [6]: Stable
- pKi [8]: 5.80

SMILES: COC(=O)[C@@H](NC(=O)[C@H](CC(C)C)NC(=O)[C@@H](NC(=O)CCCOc1ccc2ccc(OCCCC(=O)NNC(=O)NNC(=O)N[C@H](C(N)=O)C(C)C)cc2c1)C(C)C)C(C)C
- pKi [2]: 6.82
- pKi [3]: 6.77
- inhibition [4]: inactive
- inhibition [5]: inactive
- half-life [9]: 24 h
- inhibition [7]: Active
- pKi [8]: 6.57

SMILES: CC(=O)N[C@H](C(=O)N[C@H](C(=O)N[C@@H](CC(C)C)[C@@H](O)CC(=O)N[C@@H](C)C(=O)N[C@@H](CC(C)C)[C@@H](O)CC(=O)O)C(C)C)C(C)C
- inhibition [7]: inactive

More lines, now with the values ahead:

- inhibition [1]: 0%
SMILES: CC(C)[C@H](NC(=O)CCCOc1ccc2ccc(OCCCC(=O)O)cc2c1)C(=O)NNC(=O)[C@@H](NC(=O)OC(C)(C)C)C(C)C

- inhibition [7]: inactive
SMILES: CC(C)(C)NC(=O)[C@@H]1C[C@@H]2CCCC[C@@H]2CN1C[C@@H](O)[C@H](Cc1ccccc1)NC(=O)[C@H](CC(N)=O)NC(=O)c1ccc2ccccc2n1

- inhibition [7]: inactive
SMILES: CC(C)CN(C[C@@H](O)[C@H](Cc1ccccc1)NC(=O)O[C@H]1CCOC1)S(=O)(=O)c1ccc(N)cc1

- inhibition [1]: 13%
SMILES: CNC(=O)NNC(=O)NNC(=O)CCCOc1ccc2ccc(OCCCC(=O)NNC(=O)NNC(=O)NC)cc2c1

- inhibition [1]: 21%
SMILES: CC(=O)NNC(=O)NNC(=O)[C@@H](NC(=O)CCCOc1ccc2ccc(OCCCC(=O)N[C@H](C(=O)NNC(=O)NNC(C)=O)C(C)C)cc2c1)C(C)C
